# Experiments:
# MRSA3 = experiment: In vitro antibacterial activity; type: cell-based; settings: Staphylococcus aureus
# MRSA2 = experiment: In vitro antibacterial activity; type: cell-based, Staphylococcus aureus
# MRSA4 = experiment: In vitro antibacterial activity; type: cell-based; settings: Staphylococcus aureus
# MRSA1 [1] = experiment: In vitro antibacterial activity; type: cell-based; settings: Staphylococcus aureus
# MRSA5 = experiment: In vitro antibacterial activity; type: cell-based; settings: Staphylococcus aureus
# [2] = comparison value for vancomycin ref 18, 19; cited from earlier work
# MRSA1 [3] = experiment: In vivo antibacterial activity, survival of MRSA1 infected mice; set-up: species or system BALB/c mice; settings: for survival (%): final survival rate after 7 days
# How it was run: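 Female BALB/c mice (6–8 weeks, 18-22 g) were housed under SPF conditions. They were infected via the tail vein with 0.1 mL of a Columbia broth culture of clinical MRSA1 diluted to OD600 1.5. One hour later, test compound or vancomycin was given IV at 2.5, 10 or 40 mg/kg; an untreated model group was included. Deaths were recorded daily for 7 days to build survival curves. Tissues were examined by H&E histology.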
smiles,measurement,setting,value
CN[C@H](CC(C)C)C(=O)N[C@H]1C(=O)N[C@@H](CC(N)=O)C(=O)N[C@H]2C(=O)N[C@H]3C(=O)N[C@H](C(=O)N[C@H](C(=O)O)c4cc(O)cc(O)c4-c4cc3ccc4O)[C@H](O)c3ccc(c(Cl)c3)Oc3cc2cc(c3O[C@@H]2O[C@H](CO)[C@@H](O)[C@H](O)[C@H]2O[C@H]2C[C@](C)(N)[C@H](O)[C@H](C)O2)Oc2ccc(cc2Cl)[C@H]1O [vancomycin],MIC,MRSA3,512 µg/mL
same,MIC,MRSA2; Staphylococcus aureus,> 512 µg/mL
same,MIC,MRSA2; clinical isolate MRSA2,>512 µg/mL
same,MIC,MRSA4,256 µg/mL
same,MIC,MRSA1 [1],256 µg/mL
same,MIC,MRSA5,256 µg/mL
same,half-life (T1/2),[2],4.3 ± 1.9 h
same,survival (%),MRSA1 [3]; 2.5 mg/kg (low-dose),0%
same,number of mice surviving,"MRSA1 [3]; 2.5 mg/kg via tail vein, day1, 6 mice",3
same,number of mice surviving,"MRSA1 [3]; 2.5 mg/kg via tail vein, day2, 6 mice",2
same,number of mice surviving,"MRSA1 [3]; 2.5 mg/kg via tail vein, day3, 6 mice",2
same,number of mice surviving,"MRSA1 [3]; 2.5 mg/kg via tail vein, day4, 6 mice",2
same,number of mice surviving,"MRSA1 [3]; 2.5 mg/kg via tail vein, day5, 6 mice",1
same,number of mice surviving,"MRSA1 [3]; 2.5 mg/kg via tail vein, day6, 6 mice",1
same,number of mice surviving,"MRSA1 [3]; 2.5 mg/kg via tail vein, day7, 6 mice",0
same,survival (%),MRSA1 [3]; 10 mg/kg (medium-dose),16.7%
same,number of mice surviving,"MRSA1 [3]; 10 mg/kg via tail vein, day1, 6 mice",6
same,number of mice surviving,"MRSA1 [3]; 10 mg/kg via tail vein, day2, 6 mice",5
same,number of mice surviving,"MRSA1 [3]; 10 mg/kg via tail vein, day3, 6 mice",2
same,number of mice surviving,"MRSA1 [3]; 10 mg/kg via tail vein, day4, 6 mice",2
same,number of mice surviving,"MRSA1 [3]; 10 mg/kg via tail vein, day5, 6 mice",2
same,number of mice surviving,"MRSA1 [3]; 10 mg/kg via tail vein, day6, 6 mice",1
same,number of mice surviving,"MRSA1 [3]; 10 mg/kg via tail vein, day7, 6 mice",1
same,survival (%),MRSA1 [3]; 40 mg/kg (high-dose),33.3%
same,number of mice surviving,"MRSA1 [3]; 40 mg/kg via tail vein, day1, 6 mice",5
same,number of mice surviving,"MRSA1 [3]; 40 mg/kg via tail vein, day2, 6 mice",5
same,number of mice surviving,"MRSA1 [3]; 40 mg/kg via tail vein, day3, 6 mice",5
same,number of mice surviving,"MRSA1 [3]; 40 mg/kg via tail vein, day4, 6 mice",4
same,number of mice surviving,"MRSA1 [3]; 40 mg/kg via tail vein, day5, 6 mice",2
same,number of mice surviving,"MRSA1 [3]; 40 mg/kg via tail vein, day6, 6 mice",2
same,number of mice surviving,"MRSA1 [3]; 40 mg/kg via tail vein, day7, 6 mice",2
same,ED50,MRSA1 [3]; Mus musculus,59.7 mg/kg
same,"kidney infection, H&E staining",MRSA1 [3]; high-dose (40 mg/kg),severe kidney infection
same,"kidney infection, H&E staining",MRSA1 [3]; low-dose (2.5 mg/kg),severe kidney infection
same,"kidney infection, H&E staining",MRSA1 [3]; medium-dose (10 mg/kg),severe kidney infection
